# Measured values from ChEMBL document CHEMBL4049414, “Can We Make Small Molecules Lean? Optimization of a Highly Lipophilic TarO Inhibitor” (J Med Chem, 2017).
# Active and inactive are the calls of the source. The calls are words filed in the database; no cut-off is given here.
# Key:
# [1] = tested on: Staphylococcus aureus subsp. aureus COL; assay: Inhibition of methicillin-resistant Staphylococcus aureus COL TarO assessed as compound concentration required for potentiation of imipenem-mediated bacterial growth inhibition by 95% after 20 hrs
# In short: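 MRSA COL grown with compound in the presence of imipenem at 4 μg/mL. Growth read by OD600. The value is the minimum concentration that inhibits 95% of growth (sMITC95).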
# Staphylococcus aureus = assay: Growth inhibition of methicillin-resistant Staphylococcus aureus COL after 20 hrs
# In short: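 MRSA COL grown with compound alone, with no antibiotic added. Growth read by OD600. The value is the minimum concentration that inhibits 95% of growth (iMITC95).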
# [2] = Inhibition of TarO in methicillin-resistant Staphylococcus aureus membranes assessed as reduction in C55-P-P-GlcNAc production using C55-P as substrate in presence of UDP-GlcNAc by LC-MS analysis
# [3] = Solubility of the compound in PBS buffer; type: physicochemical
# [4] = Clearance in rat at 1 mg/kg, iv; type: ADME, organism-based; details: in vivo
# [5] = target: Histamine H2 receptor (Homo sapiens) (UniProt P25021); assay: Inhibition of H2 receptor (unknown origin) at 10 uM relative to control
# [6] = Terminal half life in rat at 1 mg/kg, iv; type: ADME, organism-based; details: in vivo, read-out: beta t1/2 (converted)
# [7] = target: Cannabinoid receptor 1 (Homo sapiens) (UniProt P21554); assay: Inhibition of CB1 receptor (unknown origin) at 10 uM relative to control
# Homo sapiens [8] = species: Homo sapiens; assay: Inhibition of PAF (unknown origin) at 10 uM relative to control
# Homo sapiens [9] = species: Homo sapiens; assay: Inhibition of TBOB binding to GABA-A receptor (unknown origin) at 10 uM relative to control
# Homo sapiens [10] = species: Homo sapiens; assay: Inhibition of adenosine transporter (unknown origin) at 10 uM relative to control
# [11] = target: Mitogen-activated protein kinase 3 (Homo sapiens) (UniProt P27361); assay: Inhibition of ERK1 (unknown origin) at 10 uM relative to control
# [12] = Volume of distribution at steady state in rat at 1 mg/kg, iv; type: ADME, organism-based; details: in vivo, read-out: Vdss
# [13] = AUC (0 to infinity) in rat at 1 mg/kg, iv; type: ADME, organism-based; set-up: dose 1 mg/kg, time infinity, route intravenous; details: in vivo
# [14] = Inhibition of methicillin-resistant Staphylococcus aureus COL TarO assessed as suppression of bacteriophage K-mediated cell lysis; set-up: species or system Staphylococcus aureus subsp. aureus COL
# [15] = Inhibition of methicillin-resistant Staphylococcus aureus COL TarO assessed as late stage targocil suppression after 20 hrs; set-up: species or system Staphylococcus aureus subsp. aureus COL
# Mitogen-activated protein kinase 3 (Homo sapiens), sequence (P27361 whole entry): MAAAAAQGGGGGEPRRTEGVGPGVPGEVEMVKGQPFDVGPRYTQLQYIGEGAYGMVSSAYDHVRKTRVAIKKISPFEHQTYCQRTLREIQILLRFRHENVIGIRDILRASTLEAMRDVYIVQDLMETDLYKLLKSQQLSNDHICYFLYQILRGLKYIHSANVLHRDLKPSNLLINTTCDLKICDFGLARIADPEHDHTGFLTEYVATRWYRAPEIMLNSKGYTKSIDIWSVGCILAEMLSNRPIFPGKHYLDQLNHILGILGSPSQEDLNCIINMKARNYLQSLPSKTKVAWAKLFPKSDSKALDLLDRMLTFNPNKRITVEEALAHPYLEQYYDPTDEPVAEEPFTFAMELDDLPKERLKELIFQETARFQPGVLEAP
# Cannabinoid receptor 1 (Homo sapiens), sequence (P21554 whole entry): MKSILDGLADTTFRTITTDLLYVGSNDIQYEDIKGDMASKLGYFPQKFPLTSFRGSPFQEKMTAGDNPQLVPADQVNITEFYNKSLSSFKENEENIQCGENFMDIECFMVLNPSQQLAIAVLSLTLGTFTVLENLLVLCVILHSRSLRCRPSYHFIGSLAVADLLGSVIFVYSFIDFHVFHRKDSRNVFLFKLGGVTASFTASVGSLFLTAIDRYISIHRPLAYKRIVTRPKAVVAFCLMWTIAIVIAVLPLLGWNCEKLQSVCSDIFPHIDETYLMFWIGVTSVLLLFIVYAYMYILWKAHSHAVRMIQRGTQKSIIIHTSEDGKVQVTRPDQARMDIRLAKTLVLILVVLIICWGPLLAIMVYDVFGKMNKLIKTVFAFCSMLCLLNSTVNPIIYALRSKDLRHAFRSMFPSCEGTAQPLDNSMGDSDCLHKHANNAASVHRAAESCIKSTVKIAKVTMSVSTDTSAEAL
# Histamine H2 receptor (Homo sapiens), sequence (P25021 whole entry): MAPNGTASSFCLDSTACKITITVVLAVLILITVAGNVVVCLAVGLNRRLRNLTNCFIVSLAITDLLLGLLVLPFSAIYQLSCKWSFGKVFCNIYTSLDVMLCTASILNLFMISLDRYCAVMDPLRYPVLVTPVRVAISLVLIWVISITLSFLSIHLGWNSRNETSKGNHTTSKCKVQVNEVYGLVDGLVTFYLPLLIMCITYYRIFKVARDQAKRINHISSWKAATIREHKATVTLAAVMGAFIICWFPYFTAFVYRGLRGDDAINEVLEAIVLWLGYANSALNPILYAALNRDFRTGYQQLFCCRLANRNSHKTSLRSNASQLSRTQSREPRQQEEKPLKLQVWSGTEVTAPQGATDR
Structure (SMILES),MITC95 [1],MITC95 (Staphylococcus aureus),IC50 [2],other results
O=C(NCc1cncc2cccnc12)N1C(=O)O[C@H](c2cc(C(F)(F)F)cc(C(F)(F)F)c2)[C@@H]1CO,390 nM,> 200 µM,0.142 µM,
C[C@H]1[C@@H](c2cc(C(F)(F)F)cc(C(F)(F)F)c2)OC(=O)N1C(=O)CCCc1cccc2ccccc12,125 nM,> 200 µM,0.028 µM,
C[C@H]1[C@@H](c2cccc(C(F)(F)F)c2)OC(=O)N1C(=O)NCc1cncc2cccnc12,970 nM,> 200 µM,0.402 µM,
C[C@H]1[C@@H](c2cc(C(F)(F)F)cc(C(F)(F)F)c2)OC(=O)N1C(=O)Cc1cccc2ccccc12,900 nM,> 200 µM,0.125 to 0.171 µM,solubility [3]: < 1 µM
C[C@H]1[C@@H](c2cc(C(F)(F)F)ccn2)OC(=O)N1C(=O)NCc1cncc2ccccc12,6250 nM,> 200 µM,5.3 µM,
O=C(O)[C@H]1[C@@H](c2cccc(C(F)(F)F)c2)OC(=O)N1C(=O)NCc1cncc2ccccc12,> 200000 nM,> 200 µM,> 200 µM,
O=C(O)C[C@H]1[C@@H](c2cc(F)cc(C(F)(F)F)c2)OC(=O)N1C(=O)NCc1cncc2ccccc12,> 200000 nM,> 200 µM,> 200 µM,
C[C@H]1[C@@H](c2cc(C(F)(F)F)cc(C(F)(F)F)c2)OC(=O)N1C(=O)CCc1cccc2ccccc12,15 nM,> 200 µM,0.009 µM,
C[C@H]1[C@@H](c2cc(F)cc(C(F)(F)F)c2)OC(=O)N1C(=O)NCc1cncc2ccccc12,125 nM,> 200 µM,0.025 µM,
O=C(NCc1cncc2ccccc12)N1C(=O)O[C@H](c2cc(F)cc(C(F)(F)F)c2)[C@@H]1CCO,18000 nM,> 200 µM,4.7 µM,
C[C@H]1[C@@H](c2cc(C(F)(F)F)cc(C(F)(F)F)c2)OC(=O)N1C(=O)NCc1cncc2cccnc12,125 nM,> 200 µM,0.012 µM,
COc1cc(C(F)(F)F)cc([C@H]2OC(=O)N(C(=O)NCc3cncc4cccnc34)[C@H]2CO)n1,900 nM,> 200 µM,0.88 µM,clearance [4]: 36.8 mL/min/kg; inhibition [5]: inactive; solubility [3]: 94 µM; half-life [6]: 28.8 min; inhibition [7]: inactive; inhibition (Homo sapiens [8]): inactive; inhibition (Homo sapiens [9]): inactive; inhibition (Homo sapiens [10]): inactive; inhibition [11]: inactive; Vd [12]: 1.2 L/kg; AUC(0-inf) [13]: 0.95 µM·h
C[C@H]1[C@@H](c2cc(C(F)(F)F)cc(C(F)(F)F)c2)OC(=O)N1C(=O)NCc1cncc2ccccc12,31 nM,> 200 µM,0.029 µM,IC50 [14]: 0.094 µM; IC50 [15]: 0.191 µM
COc1cc(C(F)(F)F)cc([C@H]2OC(=O)N(C(=O)NCc3cncc4ccccc34)[C@H]2CO)n1,360 nM,> 200 µM,0.08 µM,
